Compound activity deposited in PubChem BioAssay by several laboratories.
The full list was thinned out, with hits kept by preference.
Fibroblast inh = antiproliferative effect on LL 47 fibroblasts – human, LL 47 cells, CellTiter-Glo luminescence, primary screen. LL 47 human lung fibroblast viability, ATP luminescence; stronger effect = lower value. viability, % at 10 µM. actives 1.1% (n = 85,000);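 active means viability at or below 50% in the single dose screen; inactive means viability above 50%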;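 further: compound exposure lasted 72 h before the ATP readout; 100% = median luminescence of untreated cell-only wells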
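Times – overnight cell rest, 72 h compound treatment at 37 °C · Test system – human lung fibroblast line LL 47, low passage · Amount – 1,150 cells in each well · Controls – cell-only wells, no compound · Doses – 0.1% DMSO in all compound wells · Measured by – CellTiter-Glo luminescence · Buffer or medium – IMEM plus 15% FBS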
PTEN del growth = growth suppression of PTEN-null HCT116, primary screen, cell-based, CellTiter-Glo. HCT116 PTEN-null viability, 60 h; stronger effect = lower value. viability, % at 10 µM. actives 1.2% (n = 140,000);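 active means viability at or below a set limit, 4 SD under the median of all tested compounds, cut at about 3.7% in these data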;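 further: PTEN knockout HCT116 line with beta catenin targeted HCT116 as companion control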
H69AR inhibit = proliferation blockers of H69AR lung cancer cells, primary screen, cell-based, human, 86K library. H69AR lung tumor viability, ATP luminescence, 72 h; stronger effect = lower value. viability, % at 10 µM. actives 6% (n = 85,000). AID 598, 2007;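 active means viability at or below 40%; inactive means viability above 40%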;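 further: multidrug resistant small cell line overexpressing MRP-1 efflux transporter; 100% = mean luminescence of untreated control wells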
Pyk2 oligo antag = antagonists of Pyk2 self-association, primary screen, Q293 cells, FERM NanoBiT luminescence, HTS. Protein-tyrosine kinase 2-beta (Homo sapiens), Q14289. actives 0.83% (n = 99,000). stronger effect = lower value. z-score (the deposit names both 25 µM and 10 µM). AID 1347419, 2020;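 active means Z-score of -3 or lower, scaled per plate to the spread of control and sample wells; inactive means z-score above -3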;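 further: negative z-score means lost luminescence so less FERM oligomerization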
Target sequence (Q14289 whole entry, looked up): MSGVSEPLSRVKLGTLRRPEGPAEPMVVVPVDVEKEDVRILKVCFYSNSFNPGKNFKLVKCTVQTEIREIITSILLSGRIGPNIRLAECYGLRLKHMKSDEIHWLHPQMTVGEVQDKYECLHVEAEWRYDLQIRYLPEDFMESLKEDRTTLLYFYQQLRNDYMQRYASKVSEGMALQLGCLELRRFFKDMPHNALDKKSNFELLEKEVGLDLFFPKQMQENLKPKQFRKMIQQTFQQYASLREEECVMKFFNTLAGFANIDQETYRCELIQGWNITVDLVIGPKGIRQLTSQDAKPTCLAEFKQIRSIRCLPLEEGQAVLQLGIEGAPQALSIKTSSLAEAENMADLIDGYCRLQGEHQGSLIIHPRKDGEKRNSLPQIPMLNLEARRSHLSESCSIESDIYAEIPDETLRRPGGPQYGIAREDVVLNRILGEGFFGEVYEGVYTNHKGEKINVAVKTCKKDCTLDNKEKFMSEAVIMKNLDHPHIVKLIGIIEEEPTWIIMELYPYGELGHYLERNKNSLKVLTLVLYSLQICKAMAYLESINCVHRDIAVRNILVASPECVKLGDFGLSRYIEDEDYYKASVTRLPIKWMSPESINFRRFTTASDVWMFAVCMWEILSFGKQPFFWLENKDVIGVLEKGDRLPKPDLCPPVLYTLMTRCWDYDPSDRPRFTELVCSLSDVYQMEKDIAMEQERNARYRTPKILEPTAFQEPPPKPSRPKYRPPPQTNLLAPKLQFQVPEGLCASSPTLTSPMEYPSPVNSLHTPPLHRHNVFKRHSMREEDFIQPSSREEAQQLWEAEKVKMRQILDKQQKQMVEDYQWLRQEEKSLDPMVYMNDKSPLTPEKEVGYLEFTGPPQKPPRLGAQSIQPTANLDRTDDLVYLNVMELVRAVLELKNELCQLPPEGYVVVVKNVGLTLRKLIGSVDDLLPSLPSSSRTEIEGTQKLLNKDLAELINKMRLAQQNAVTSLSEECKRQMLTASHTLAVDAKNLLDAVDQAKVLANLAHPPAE
HUVEC inhibit = inhibitors of HUVEC proliferation, primary screen, cell-based, 384-well; viability, % at 10 µM (by protocol); CellTiter-Glo luminescence, 72 h; stronger effect = lower value; AID 648, 2007; actives 1.1% (n = 86,000);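 active means viability at or below 30%; inactive means viability above 30%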;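 further: 100% = median luminescence of DMSO-only cell control wells on each plate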
bCat KO growth = primary screen for growth suppressors in beta-catenin knockout HCT116 cells (colon tumor, human) | viability, % at 10 µM | actives 1.5% (n = 140,000) | HCT116 beta-catenin knockout viability, CellTiter-Glo, 60 h; stronger effect = lower value;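 active means viability at or under a set limit, the compound median less 4 SD, cut at about 6% in these data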;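 further: 0% = Hyamine 1622 control at 20 µM and 100% = untreated cell control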
An asterisk follows results filed as active; nt = no result given.

SMILES	Fibroblast inh	PTEN del growth	H69AR inhibit	Pyk2 oligo antag	HUVEC inhibit	bCat KO growth
O=C(Nc1cccc(-c2cnc3ccccc3n2)c1)c1ccccc1	nt	93	nt	0.08	nt	85
c1ccc(-c2nc(-c3cccs3)[nH]c2-c2ccccc2)cc1	nt	68	nt	-3	nt	74
O=C(NNS(=O)(=O)c1ccc([N+](=O)[O-])cc1)c1cnn(-c2ccccc2)c1-n1cccc1	nt	88	nt	0.12	nt	95
COc1ccc(NC(=O)Cn2cnc3c(cnn3-c3ccc(C)c(C)c3)c2=O)c(OC)c1	94	11	8.3*	-0.49	56	44
CC1=C(C(=O)OC2CCCCC2)C(c2ccco2)C2=C(CC(C)(C)CC2=O)N1 (configuration not stated)	93	66	70	-3.3*	94	65
Cc1ccc(Cc2cnc(NC(=O)c3cccs3)s2)cc1	78	28	17*	-0.9	56	37
CC1CC(C)CN(S(=O)(=O)c2ccc(NC(=S)NC(=O)c3ccccc3)cc2)C1 (configuration not stated)	nt	77	nt	-0.16	nt	81
Cc1ccc(Cl)cc1NC(=O)c1ccccc1OCC(=O)Nc1ccc(Cl)cc1	nt	2.9*	nt	nt	nt	27
Cc1ccn2c(c1)nc(=S)n2C(=O)c1ccco1	nt	92	nt	nt	nt	91
Cc1ccc(NC(=O)CSc2nnc(-c3ccc(S(=O)(=O)N4CCOCC4)cc3)n2C)cc1	97	109	98	-0.4	102	99
CCOC(=O)c1oc2ccc(Br)cc2c1NC(=O)CN1CCN(C)CC1	81	5	51	0.93	69	4.4*
COc1cccc(Nc2nc(-c3ccc4c(c3)OCCO4)cs2)c1	96	34	37*	1.8	73	29
COC(=O)N[C@H](CC(C)=O)c1ccccc1	nt	97	nt	nt	nt	90
Cc1cc(NC(=O)CCS(=O)(=O)c2nc(-c3ccccc3)cc(C(F)(F)F)n2)no1	5.6*	71	0.7*	-0.44	24*	69
CCOC(=O)c1cnc(-n2nc(C)cc2C)nc1NNc1nc(-c2ccccc2)cc(-c2ccccc2)n1	nt	4	nt	nt	nt	4.5*
CCOc1ccc(OCC)c(Nc2cc(C)nc3ncnn23)c1	93	76	63	nt	86	83
CC(=O)n1nc(-c2ccccc2)nc1NCc1ccc(F)cc1	98	69	90	0.57	85	67
Cn1c(N)c(C(=O)COC(=O)[C@H](Cc2ccccc2)N2C(=O)c3ccccc3C2=O)c(=O)n(C)c1=O	nt	83	nt	nt	nt	91
O=C(COC(=O)c1sc2ccccc2c1Cl)Nc1ncc(Cl)cc1Cl	nt	95	nt	nt	nt	86
O=C(Nc1ccccc1)c1nnn(Cc2ccccc2)c1NC(=O)C(F)(F)F	103	92	93	-0.55	95	95
Cc1cnc(C(=O)OCC(=O)Nc2oc(-c3ccccc3)c(-c3ccccc3)c2C#N)cn1	71	96	34*	-1.8	98	99
O=C(C1COc2ccccc2O1)N1CCc2ccccc2C1 (configuration not stated)	95	100	97	0.24	90	109
CCN(c1ccc(NC(=O)COC(=O)c2ccc(S(=O)(=O)N3CCCC3)cc2)cc1)C(C)C	nt	96	nt	0.55	nt	91
CCOC(=O)CC(=O)CSc1nc2sc(C)cc2c(=O)n1Cc1ccco1	84	96	79	0.22	97	89
CCN1CCN(c2cc(C)c3cc(NC(=O)c4ccc(Br)o4)ccc3n2)CC1	43*	9	41	-1.1	4.5*	8
SMILES	Fibroblast inh	PTEN del growth	H69AR inhibit	Pyk2 oligo antag	HUVEC inhibit	bCat KO growth
CN(C)CCCOC(=O)COc1ccc(C(C)(C)C)cc1	nt	92	nt	nt	nt	94
CCNC(=S)N/N=C/c1cn(Cc2ccc(F)cc2)c2ccccc12	nt	102	nt	nt	nt	96
Cc1ccc(S(=O)(=O)/N=C2/C=C(Sc3ncn[nH]3)C(=O)c3ccccc32)c(C)c1	nt	2.8*	nt	nt	nt	1.9*
CC(=O)N(Cc1ccc(F)cc1)C1=C(NCc2ccccc2)C(=O)c2ccccc2C1=O	2.6*	1.2*	3.5*	-2.7	3.4*	1.4*
COc1ccc(NC(=O)c2cnc(C)cn2)c2ncccc12	49*	11	2.8*	nt	27*	11
CCOc1cccc(-c2nnc3n2N=C(c2cc(OC)ccc2OC)CS3)c1	60	18	21*	-0.85	56	18
COc1cc(C2CC(=O)c3cnc(NC(=O)COc4ccccc4)nc3C2)cc(OC)c1OC (configuration not stated)	88	109	75	-3.1*	87	112
C=CCn1c(CNc2ccc(C)cc2)nnc1SCC(=O)N/N=C/c1ccc(O)cc1	nt	101	nt	0.78	nt	99
Cc1c(OCc2ccccc2)c(=O)ccn1Cc1ccc(Cl)cc1	85	63	3.9*	0.11	63	55
Fc1ccc(Br)cc1C1C=C(c2ccc(Br)s2)Nc2ncnn21 (configuration not stated)	56	88	29*	1.6	52	90
CCCCNC(=O)c1ccc2c(c1)ncn2C1CCCC1	108	91	33*	-0.15	92	93
Cn1nc(C(=O)Nc2c(-c3ccccc3)nc3sccn23)c2ccccc2c1=O	40*	100	26*	0.66	41	97
N#CC1=C2SCN(Cc3ccco3)CN2C(=O)CC1c1ccccc1F (configuration not stated)	91	94	40*	0.46	96	100
O=C(COC(=O)c1cccnc1Nc1cccc(C(F)(F)F)c1)NC1CCS(=O)(=O)C1 (configuration not stated)	nt	65	nt	nt	nt	66
O=C(Nc1ccc(Cl)c([N+](=O)[O-])c1)C(Sc1ccccc1)c1ccccc1 (configuration not stated)	nt	3.2*	nt	nt	nt	3.6*
Brc1ccccc1-c1nnc2sc(-c3ccc4c(c3)OCCO4)nn12	87	34	17*	-0.06	72	34
O=C1C2C3C=CC(C4CC34)C2C(=O)N1Cc1ccco1 (configuration not stated)	nt	98	nt	nt	nt	94
CCOC(=O)N1CCN(S(=O)(=O)c2ccc(C(=O)NNc3nc4c(C)cccc4s3)cc2)CC1	nt	11	nt	nt	nt	11
O=C(O)CC1CCC(=C(Cl)Cl)C1 (configuration not stated)	86	6	1.3*	2.9	81	7
CCN(CC)c1ncnc2c1ncn2Cc1c(Cl)cccc1Cl	86	80	83	-3.1*	86	71
CCN(CC)CCCNc1nc2cc(OC)c(OC)cc2c2nc(-c3ccccc3)nn12	1.8*	0.8*	6.5*	-0.08	26*	0.8*
CCCc1nc2oc(C(=O)c3ccccc3)c(N)c2c2c1COC(C)(C)C2	40*	45	5.7*	-0.91	47	35
Cc1noc(C)c1COc1cccc(C(=O)Nc2ccc(OCc3ccccc3)cc2)c1	92	67	66	-0.13	73	60
